Source: PubChem BioAssay
SR-BI DiI-HDL act – activators of SR-BI mediated DiI-HDL uptake, primary screen, ldlA[mSR-BI] CHO cells, DiI fluorescence; 3 h; 100 = double the neutral-control signal; activation, % at 12.5 µM; 320,000 tested, 0.096% active;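 active = mean replicate activation of at least 60% and every replicate at or above 60%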;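 note: 0% = median plate neutral-control signal and 100% = twice that signal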
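System: CHO ldlA[mSR-BI] cells / Medium: HEPES-buffered (25 mM, pH 7.4) F12 plus 0.5% BSA / Probe or stimulus: labelled HDL, 10 µg/mL / Doses: single compound concentration, delivered by pin transfer / Schedule: 3 h, 37 °C / Measured by: DiI fluorescence, bottom read / Measure: cell-associated DiI fluorescence as measure of HDL uptake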
CDK5 p35 inh – inhibitors of human CDK5/p35 kinase, primary screen, biochemical, single concentration; Cyclin-dependent kinase 5 (Homo sapiens) + Cyclin-dependent kinase 5 activator 1 (Homo …; Recombinant CDK5/p35, ADP-Glo luminescence, 60 min; inhibition, % at 10 µM; 330,000 tested, 0.01% active; AID 488839, 2010;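 active = highest replicate inhibition of at least 50% and at least 75% of replicates reaching 50%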;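 note: plate controls were DMSO neutral control for no effect and GW8510 at 10 µM for full effect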
Target sequence (Q00535 whole entry, looked up): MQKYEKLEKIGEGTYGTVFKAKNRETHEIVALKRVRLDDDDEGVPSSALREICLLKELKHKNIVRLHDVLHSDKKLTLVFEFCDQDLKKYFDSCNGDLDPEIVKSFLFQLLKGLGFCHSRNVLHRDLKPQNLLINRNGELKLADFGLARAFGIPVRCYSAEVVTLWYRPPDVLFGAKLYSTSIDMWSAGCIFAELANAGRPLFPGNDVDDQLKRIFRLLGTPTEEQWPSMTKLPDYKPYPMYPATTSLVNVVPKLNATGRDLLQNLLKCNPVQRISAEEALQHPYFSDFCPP
Target sequence (Q15078 whole entry, looked up): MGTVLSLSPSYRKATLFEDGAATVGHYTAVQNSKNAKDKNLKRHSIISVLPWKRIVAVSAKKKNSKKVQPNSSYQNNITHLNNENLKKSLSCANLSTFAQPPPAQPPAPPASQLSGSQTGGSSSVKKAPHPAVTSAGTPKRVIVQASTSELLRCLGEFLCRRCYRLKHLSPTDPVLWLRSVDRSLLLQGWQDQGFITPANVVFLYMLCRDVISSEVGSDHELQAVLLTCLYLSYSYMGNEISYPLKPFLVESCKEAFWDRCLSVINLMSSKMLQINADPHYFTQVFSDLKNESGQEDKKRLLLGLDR
PKA-R2B act – activators of PKA-R2B holoenzyme, primary screen, biochemical, fluorescence polarization, Cy5-IP20, human | activation, % at 11.4 µM | PKA-R2B holoenzyme dissociation; R2B truncated from residue 108, S112A mutant; 0% DMSO only, 100% 113 µM cGMP | 340,000 tested, 0.079% active | AID 504700, 2011;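 active = activation above a cutoff set at the mean over all compounds plus 3 SD, cut at about 18% in these data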;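 note: higher means more holoenzyme dissociation and a rise in polarization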
dFosB activator – activators of delta FosB homodimer, primary screen, biochemical, fluorescence polarization, TAMRA-CDK5 oligo, single point | purified delta FosB; percent of positive-control signal above neutral wells | activation, % at 25 µM | 340,000 tested, 0.99% active;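 active = mean activation above about 17%, with every replicate also reaching it, limit read from the data, passing the limit was not always enough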
PKA-R1A act – activators of PKA-R1A holoenzyme, primary screen, biochemical, fluorescence polarization, Cy5-IP20, bovine R1A, mouse PKAc | cAMP-dependent protein kinase type I-alpha regulatory subunit (Bos taurus) + … | PKA-R1A dissociation; scaled: DMSO 0%, 113 µM cGMP 100% | activation, % at 11.4 µM | 340,000 tested, 0.083% active;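 active = percent activation above the mean of all tested compounds plus 3 SD, cut at about 19% in these data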;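 note: higher means more PKAc released from R1A so a rise in polarization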
SR-BI HDL uptake – inhibitors of SR-BI mediated HDL lipid uptake, primary screen, ldlA[mSR-BI] cells, fluorescence, single point; inhibition, % at 12.5 µM; ldlA[mSR-BI] CHO cells, DiI-HDL uptake fluorescence, 3 h; 320,000 tested, 0.96% active; Scavenger receptor class B member 1 (Mus musculus), Q61009;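 active = mean replicate inhibition of at least 70% and a set share of replicates each scoring 70 or more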;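 note: 0% = median of neutral control wells and 100% = median of positive control wells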
The depositor's hits bear a star. An excerpt weighted towards active compounds, which were near 2.1% of everything screened.

`Cc1cc(C)c(C)c(S(=O)(=O)N(C)C2CCN(C)CC2)c1C` gave SR-BI DiI-HDL act 7, CDK5 p35 inh 2, PKA-R2B act -2, dFosB activator 0, PKA-R1A act 7 and SR-BI HDL uptake -7.
For Cc1ccc(NC(=O)C2CCN(S(=O)(=O)c3ccc(C(C)(C)C)cc3)CC2)cc1S(=O)(=O)N1CCOCC1 the results were SR-BI DiI-HDL act -59, CDK5 p35 inh 0, PKA-R2B act -3, dFosB activator -1, PKA-R1A act 8 and SR-BI HDL uptake 59.
Screening Cc1ccc(S(=O)(=O)N(C)c2ccc(OCC(=O)Nc3cccc(-n4cnnn4)c3C)cc2)cc1 returned SR-BI DiI-HDL act -84, CDK5 p35 inh 0, PKA-R2B act 0, dFosB activator -15, PKA-R1A act -7 and SR-BI HDL uptake 84*.
For C=CCc1ccccc1OCC(O)CN1CCN(CCN2C(=O)c3cccc4cccc(c34)C2=O)CC1 (stereo not drawn) the results were SR-BI DiI-HDL act -31, CDK5 p35 inh 1, PKA-R2B act 3, dFosB activator 47*, PKA-R1A act 0 and SR-BI HDL uptake 31.
COc1ccc(OC)c(Nc2nc(-c3sc(NC(=O)C(C)(C)C)nc3C)cs2)c1 was read as SR-BI DiI-HDL act -81, CDK5 p35 inh 3, PKA-R2B act -2, dFosB activator 0, PKA-R1A act -10 and SR-BI HDL uptake 81*.
COc1ccc2sc(N(CCCN(C)C)C(=O)c3ccc(C(=O)c4ccccc4)cc3)nc2c1 was read as SR-BI DiI-HDL act -2, CDK5 p35 inh 1, PKA-R2B act -12, dFosB activator 22*, PKA-R1A act 0 and SR-BI HDL uptake 2.
Screening COc1ccc(Cl)cc1/C=C/c1ccc2cccc(O)c2n1 returned SR-BI DiI-HDL act -83, CDK5 p35 inh 0, PKA-R2B act -8, dFosB activator -6, PKA-R1A act 2 and SR-BI HDL uptake 83*.
O=C(Nc1ccccc1)N1CCC(C(=O)N2CCN(c3ccccc3F)CC2)CC1 was read as SR-BI DiI-HDL act -80, CDK5 p35 inh -2, PKA-R2B act -3, dFosB activator -3, PKA-R1A act -2 and SR-BI HDL uptake 80*.
`C=CCN1C(=O)c2ccc(C(=O)N(CCC)CC(=O)Nc3ccccc3C)cc2C1=O` gave SR-BI DiI-HDL act -22, CDK5 p35 inh 0, PKA-R2B act -1, dFosB activator -10, PKA-R1A act 1 and SR-BI HDL uptake 22.
Cc1cccc(NC(=O)COC(=O)c2ccccc2SCC(=O)N2CCCC2)c1 was read as SR-BI DiI-HDL act -12, CDK5 p35 inh 1, PKA-R2B act -6, dFosB activator -7, PKA-R1A act -18 and SR-BI HDL uptake 12.
O=[N+]([O-])c1cccc(-c2csc(Nc3ccccc3)n2)c1 was read as SR-BI DiI-HDL act -87, CDK5 p35 inh 1, PKA-R2B act -12, dFosB activator -12, PKA-R1A act -4 and SR-BI HDL uptake 87*.
Screening O=[N+]([O-])c1ccccc1N/N=C/c1c[nH]c2ccccc12 returned SR-BI DiI-HDL act -110, CDK5 p35 inh 2, PKA-R2B act 2, dFosB activator 0, PKA-R1A act 3 and SR-BI HDL uptake 110*.
Screening COc1cccc(-c2cc(C(=O)Nc3ccccc3SC)no2)c1 returned SR-BI DiI-HDL act -26, CDK5 p35 inh -1, PKA-R2B act -6, dFosB activator 5, PKA-R1A act -4 and SR-BI HDL uptake 26.
CC(C)NC1CCC(Nc2ccnc3cc(Cl)ccc23)CC1 (stereo not drawn) was read as SR-BI DiI-HDL act 12, CDK5 p35 inh 1, PKA-R2B act -8, dFosB activator 17*, PKA-R1A act 5 and SR-BI HDL uptake -12.
For COc1ccc(Cl)cc1NC(=O)c1cc(-c2ccccc2O)n[nH]1 the results were SR-BI DiI-HDL act -90, CDK5 p35 inh 0, PKA-R2B act 12, dFosB activator 5, PKA-R1A act -4 and SR-BI HDL uptake 90*.
Screening CC(=O)N(C(C)=O)c1ccc(Oc2ccc(Oc3ccc(N(C(C)=O)C(C)=O)cc3)cc2)cc1 returned PKA-R2B act -2 and PKA-R1A act 12.
`CCCCNc1c(-c2cccc(-c3ccc(OC)cc3)c2)nc2cc(C)ccn12` gave SR-BI DiI-HDL act -73, CDK5 p35 inh 2, PKA-R2B act -4, dFosB activator -5, PKA-R1A act -3 and SR-BI HDL uptake 73*.
CN1C(=O)CSc2ccc(NC(=O)N3CCN(c4ccccc4)CC3)cc21 was read as SR-BI DiI-HDL act -78, CDK5 p35 inh 1, PKA-R2B act 4, dFosB activator -9, PKA-R1A act -3 and SR-BI HDL uptake 78*.
For CC1(C)CC(NC(=O)c2ccccc2NS(=O)(=O)c2ccc(Br)cc2)CC(C)(C)N1 the results were SR-BI DiI-HDL act 17, CDK5 p35 inh 2, PKA-R2B act -8, dFosB activator -10, PKA-R1A act -14 and SR-BI HDL uptake -17.
`O=C1C=C(c2ccc(F)cc2OCc2ccccc2)C[C@@H](c2ccc(F)cc2)C1` gave SR-BI DiI-HDL act -75, CDK5 p35 inh -1, PKA-R2B act 6, dFosB activator 0, PKA-R1A act -8 and SR-BI HDL uptake 75*.
For COc1ccc(OC)c(-c2cc(C(=O)NCc3ccco3)no2)c1 the results were SR-BI DiI-HDL act -81, CDK5 p35 inh 0, PKA-R2B act -8, dFosB activator 8, PKA-R1A act 3 and SR-BI HDL uptake 81*.
O=C(Nn1c(COc2ccccc2)nc2ccccc2c1=O)C(Cl)(Cl)Cl was read as SR-BI DiI-HDL act -13, CDK5 p35 inh 1, PKA-R2B act -6, dFosB activator -3, PKA-R1A act -14 and SR-BI HDL uptake 13.
O=C(COc1ccccc1Cl)NCCCNC(=O)c1cccnc1 was read as CDK5 p35 inh 1, PKA-R2B act -1, dFosB activator -11 and PKA-R1A act -3.
